The values below come from ChEMBL document CHEMBL1130319, “Preparation, DNA binding, and in vitro cytotoxicity of a pair of enantiomeric platinum(II) complexes, [(R)- and (S)-3-aminohexahydroazepine]dichloroplatinum(II). Crystal structure of the S enantiomer” (J Med Chem, 1997).

The term IC50 denotes the point on the concentration scale where inhibition reaches its midpoint. A higher IC50 goes with weaker potency.

Holding throughout (format): functional, cell-based
The subject of assay [1] is PC-9. Briefly: In vitro cytotoxicity was determined by using cultures of human resistant lung (PC9cisR) cancer cells by SRB assay. The method in brief: (§1)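 Cells grown in RPMI 1640/10% FCS under 7.5% CO2, 5% O2. Seeded at 5000 cells/well for 24 h, then given complexes (saline stock diluted in medium) at final 0–200 μM for 96 h. Fixed in cold 10% TCA 30 min at 4 °C, stained with 0.4% SRB in 1% acetic acid 15 min, dye solubilized in 10 mM Tris, A570. Percent of control from 4 or 6 replicates; IR50 read from curves.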
On the technique in general: The SRB assay estimates cell density from bound dye.

The subject of assay [2] is PC-9. Kind of assay: In vitro cytotoxicity was determined by using cultures of human resistant lung (PC9cisR) cancer cells by MTT assay. The method in brief:
(§2)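 Monolayers in RPMI 1640 with 10% FCS, 37 °C, 7.5% CO2/5% O2/85% N2. Trypsinized, 5000 cells/well, 24 h preincubation. Complexes in 0.9% NaCl saline, final 0–200 μM, 96 h exposure; washed. MTT 1 mg/mL in FCS-free medium, 4 h at 37 °C, formazan in 2-propanol, OD 570 nm. Viability % of untreated; 4 or 6 replicates; IR50 from dose-response curves.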
Background: Tetrazolium assays rely on reduction of a dye to a coloured formazan, in cell work by metabolically active cells.

Assay [3] relates to BL13/0. Kind of assay: In vitro cytotoxicity was determined by using cultures of human bladder (BL13/0) cancer cells by SRB assay. The gist of the method:
as §1

In assay [4] the test system is BL13/0. Briefly: In vitro cytotoxicity was determined by using cultures of human bladder (BL13/0) cancer cells by MTT assay. The method in brief: as §2
Assay [5] relates to DU-145. Briefly: In vitro cytotoxicity was determined by using cultures of human prostate (DU145) cancer cells by MTT assay. The gist of the method: as §2
For assay [6], the system named is PC-9. Kind of assay: In vitro cytotoxicity was determined by using cultures of human lung (PC9) cancer cells by MTT assay. The method in brief: as §2
The test system of assay [7] is PC-9. Kind of assay: In vitro cytotoxicity was determined by using cultures of human lung (PC9) cancer cells by SRB assay. The method in brief: as §1
Assay [8] relates to DU-145. Briefly: In vitro cytotoxicity was determined by using cultures of human prostate (DU145) cancer cells by SRB assay. The method in brief:
as §1

In the case of “8,8-platinumdichloro-(6R)-1,7-diazoniabicyclo[4.2.1]nonane”, the IC50 in assay [1] amounted to 27.3 µM; in assay [2] it was 16 µM; in assay [3] it was 7.2 µM; in assay [4], 1.3 µM; in assay [5], 2.9 µM; in assay [6], 5.9 µM. The half-maximal inhibitory concentration (IC50) in assay [7] amounted to 11 µM; in assay [8] it was 3.3 µM.
Take CISPLATIN: the concentration for half-maximal inhibition (IC50) in assay [1] is over 17.5 µM; in assay [2] it was 11.7 µM; in assay [3], 9.5 µM; in assay [4], 1.9 µM; in assay [5] it was 1.8 µM; in assay [6], 1.4 µM. Besides, the IC50 in assay [8] stood at 1 µM.
